Data: ChEMBL document CHEMBL2069278, “Novel substituted benzothiophene and thienothiophene carboxanilides and quinolones: synthesis, photochemical synthesis, DNA-binding properties, antitumor evaluation and 3D-derived QSAR analysis” (J Med Chem, 2012)
Calls of active or inactive are those of the source. The rule behind the calls is not given here.

Columns and labels:
NCI-H460 = assay: Cytotoxicity against human H460 cells after 72 hrs by MTT assay; format: functional, cell-based; conditions: NCI-H460, 72 h
Summary of the method: (§1)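 Cells seeded on day 0 at 1 × 10^4 to 3 × 10^4 cells/mL (adherent lines in DMEM, MOLT-4 in suspension in RPMI, 10% FBS, 37 °C, 5% CO2); 10-fold dilutions 10−8–10−4 M for 72 h; MTT, OD 570 nm; percentage growth versus time-zero and control; IC50 by linear regression; quadruplicate, at least two experiments.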

Nucleic Acid [1] = assay: Binding affinity to radiolabeled Pvu2 DNA after 15 mins by Dnase1 footprinting assay; format: nucleic-acid assay
Summary of the method: (§2)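 265 bp EcoRI/PvuII pBluescript fragment, 3′-end labeled with α-[32P]dATP by Klenow. Compounds at increasing concentrations pre-equilibrated with DNA 15 min at 37 °C, then DNase I (final 0.002 unit/mL) in 20 mM NaCl, 2 mM MgCl2, 2 mM MnCl2, pH 7.3, 4 min digestion; products resolved on denaturing 8% polyacrylamide/8 M urea gel, G-track for base positions.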

Nucleic Acid [2] = assay: Binding affinity to calf thymus DNA assessed as change in melting temperature at drug/base pair ratio of 0.5 by UV-visible spectrophotometric analysis; format: nucleic-acid assay; conditions: Bos taurus
Summary of the method: (§3)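 Melting: 20 μM CT-DNA or poly(dAdT)2 alone or with compound (drug/base pair ratio 0.01−0.5) in BPE buffer (6 mM Na2HPO4, 2 mM NaH2PO4, 1 mM EDTA, pH 7.1); A260 read each minute from 20 to 100 °C at 1 °C/min; Tm from midpoint of hyperchromic transition (first-derivative plots); ΔTm = Tm[drug+DNA] − Tm[DNA alone].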

MCF7 = assay: Cytotoxicity against human MCF7 cells after 72 hrs by MTT assay; format: functional, cell-based; conditions: MCF7, 72 h; summary of the method: as §1
HCT-116 [3] = assay: Cytotoxicity against human HCT116 cells after 72 hrs by MTT assay; format: functional, cell-based; conditions: HCT-116, 72 h; summary of the method: as §1
[4] = target: DNA topoisomerase 2-alpha (Homo sapiens) (UniProt P11388); assay: Inhibition of human topoisomerase 2-mediated DNA cleavage at 50 uM incubated for 45 mins followed by enzyme addition measured after 30 mins by agarose gel electrophoresis
Chain of DNA topoisomerase 2-alpha (Homo sapiens) (P11388 whole entry): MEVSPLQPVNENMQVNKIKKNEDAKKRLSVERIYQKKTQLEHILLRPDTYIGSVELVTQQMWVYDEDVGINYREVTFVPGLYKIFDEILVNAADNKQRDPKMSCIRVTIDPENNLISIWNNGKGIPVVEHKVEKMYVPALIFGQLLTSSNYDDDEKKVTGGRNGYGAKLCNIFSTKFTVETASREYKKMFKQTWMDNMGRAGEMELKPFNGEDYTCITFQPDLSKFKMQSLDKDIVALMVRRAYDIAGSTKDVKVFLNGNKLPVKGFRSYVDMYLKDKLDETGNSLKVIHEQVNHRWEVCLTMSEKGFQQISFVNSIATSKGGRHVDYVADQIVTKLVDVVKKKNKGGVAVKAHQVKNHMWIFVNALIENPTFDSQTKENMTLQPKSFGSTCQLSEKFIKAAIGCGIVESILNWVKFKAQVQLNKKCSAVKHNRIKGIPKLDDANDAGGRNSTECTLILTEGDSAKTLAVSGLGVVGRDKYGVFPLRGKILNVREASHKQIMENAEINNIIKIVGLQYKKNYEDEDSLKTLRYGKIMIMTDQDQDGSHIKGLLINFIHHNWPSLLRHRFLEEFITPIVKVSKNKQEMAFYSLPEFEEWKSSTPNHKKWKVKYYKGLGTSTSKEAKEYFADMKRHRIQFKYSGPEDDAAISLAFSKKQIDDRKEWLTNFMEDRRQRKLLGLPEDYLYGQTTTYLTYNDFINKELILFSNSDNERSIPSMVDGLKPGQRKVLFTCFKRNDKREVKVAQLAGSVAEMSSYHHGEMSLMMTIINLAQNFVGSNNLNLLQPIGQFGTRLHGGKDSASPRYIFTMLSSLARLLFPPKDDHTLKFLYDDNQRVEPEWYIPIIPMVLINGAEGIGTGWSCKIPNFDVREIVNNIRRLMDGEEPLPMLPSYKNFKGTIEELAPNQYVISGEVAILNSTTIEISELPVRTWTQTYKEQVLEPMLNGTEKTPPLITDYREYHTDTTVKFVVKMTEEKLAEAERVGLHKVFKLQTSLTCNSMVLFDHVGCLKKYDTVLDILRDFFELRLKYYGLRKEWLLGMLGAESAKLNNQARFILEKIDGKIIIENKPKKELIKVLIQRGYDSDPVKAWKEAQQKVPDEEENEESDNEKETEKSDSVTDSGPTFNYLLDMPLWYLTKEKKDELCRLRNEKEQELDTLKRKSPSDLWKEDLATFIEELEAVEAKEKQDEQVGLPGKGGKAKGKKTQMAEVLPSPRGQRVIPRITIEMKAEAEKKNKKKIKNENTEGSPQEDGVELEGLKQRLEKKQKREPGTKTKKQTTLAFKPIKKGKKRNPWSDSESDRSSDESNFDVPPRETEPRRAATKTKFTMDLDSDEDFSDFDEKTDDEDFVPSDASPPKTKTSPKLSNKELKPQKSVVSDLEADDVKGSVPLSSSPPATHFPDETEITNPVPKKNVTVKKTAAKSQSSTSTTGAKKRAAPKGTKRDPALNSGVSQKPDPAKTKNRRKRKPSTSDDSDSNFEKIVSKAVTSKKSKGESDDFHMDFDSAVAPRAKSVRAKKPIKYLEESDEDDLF
Summary of the method: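 Compounds (50 μM) incubated with 350 ng supercoiled pUC19 before topoisomerase II addition; gel quantified for percentage poisoning normalized to etoposide at the same concentration.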

Nucleic Acid [5] = assay: Binding affinity to calf thymus DNA assessed as change in melting temperature at drug/base pair ratio of 0.25 by UV-visible spectrophotometric analysis; format: nucleic-acid assay; conditions: Bos taurus; summary of the method: as §3
Nucleic Acid [6] = assay: Binding affinity to calf thymus DNA assessed as DNA intercalation at 50 uM by circular dichroism spectra analysis; format: nucleic-acid assay; conditions: Bos taurus
Summary of the method: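 CD: 50 μM compound with 200 μM CT-DNA in BPE buffer, alone or plus 10 or 100 mM NaCl; spectra 480–230 nm, 10 mm quartz cell, 20 °C; compound without DNA as control for intrinsic CD.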

SW-620 = assay: Cytotoxicity against human SW620 cells after 72 hrs by MTT assay; format: functional, cell-based; conditions: SW-620, 72 h; summary of the method: as §1
Nucleic Acid [7] = assay: Binding affinity to AT rich site of Pvu2 DNA by densitometric analysis; format: nucleic-acid assay; summary of the method: as §2
[8] = target: T1, DNA topoisomerase 1 (Homo sapiens) (UniProt P11387); assay: Inhibition of human topoisomerase 1-mediated supercoiled pUC19 plasmid DNA relaxation at 50 uM incubated for 45 mins followed by enzyme addition measured after 30 mins by agarose gel electrophoresis
T1 sequence (whole entry): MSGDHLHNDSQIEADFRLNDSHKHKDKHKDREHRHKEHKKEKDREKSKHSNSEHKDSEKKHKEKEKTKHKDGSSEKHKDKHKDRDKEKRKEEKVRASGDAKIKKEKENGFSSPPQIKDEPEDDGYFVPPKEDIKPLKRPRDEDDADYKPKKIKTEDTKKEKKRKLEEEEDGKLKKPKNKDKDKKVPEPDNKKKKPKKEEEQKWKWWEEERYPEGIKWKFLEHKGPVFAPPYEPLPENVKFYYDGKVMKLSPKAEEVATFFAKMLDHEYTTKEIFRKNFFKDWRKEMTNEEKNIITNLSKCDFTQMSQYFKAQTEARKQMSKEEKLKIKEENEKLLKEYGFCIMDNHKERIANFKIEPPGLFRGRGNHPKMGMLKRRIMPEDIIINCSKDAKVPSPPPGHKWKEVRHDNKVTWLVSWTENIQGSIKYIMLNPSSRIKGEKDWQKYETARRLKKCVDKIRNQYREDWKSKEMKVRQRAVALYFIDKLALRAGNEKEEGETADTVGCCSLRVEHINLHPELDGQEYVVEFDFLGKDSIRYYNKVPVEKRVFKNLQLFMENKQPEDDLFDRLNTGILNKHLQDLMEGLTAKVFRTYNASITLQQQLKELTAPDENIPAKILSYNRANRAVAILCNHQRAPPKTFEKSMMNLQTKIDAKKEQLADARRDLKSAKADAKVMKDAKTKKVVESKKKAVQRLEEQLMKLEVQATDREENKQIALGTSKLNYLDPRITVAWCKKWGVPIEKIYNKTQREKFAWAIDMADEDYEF
Summary of the method: (§4)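 Graded compound concentrations preincubated with supercoiled pUC19, then 4 units human topoisomerase I, 37 °C for 45 min in relaxation buffer; stopped with 0.25% SDS and 250 μg/mL proteinase K, 30 min at 50 °C; 1% agarose gel without ethidium bromide, 2 h at 120 V in TBE, then stained with ethidium bromide.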

MOLT-4 = assay: Cytotoxicity against human MOLT4 cells after 72 hrs by MTT assay; format: functional, cell-based; conditions: MOLT-4, 72 h; summary of the method: as §1
Nucleic Acid [9] = assay: Binding affinity to calf thymus DNA assessed as change in melting temperature at drug/base pair ratio of 0.1 by UV-visible spectrophotometric analysis; format: nucleic-acid assay; conditions: Bos taurus; summary of the method: as §3
Nucleic Acid [10] = assay: Binding affinity to calf thymus DNA assessed as change in melting temperature at drug/base pair ratio of 0.025 by UV-visible spectrophotometric analysis; format: nucleic-acid assay; conditions: Bos taurus; summary of the method: as §3
Nucleic Acid [11] = assay: Binding affinity to calf thymus DNA assessed as change in melting temperature at drug/base pair ratio of 0.01 by UV-visible spectrophotometric analysis; format: nucleic-acid assay; conditions: Bos taurus; summary of the method: as §3
[12] = target: T1, DNA topoisomerase 1 (Homo sapiens); assay: Inhibition of human topoisomerase 1-mediated supercoiled pUC19 plasmid DNA relaxation at 0.5 to 2 uM incubated for 45 mins followed by enzyme addition measured after 30 mins by agarose gel electrophoresis; summary of the method: as §4
HCT-116 [13] = assay: Induction of cell cycle arrest in human HCT116 cells assessed as accumulation at G1 phase after 24 to 48 hrs by propidium iodide based flow cytometry; format: functional
Summary of the method: (§5)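 HCT116 cells (2 × 10^5 per well) treated after 24 h with 1 or 5 μM for 24 and 48 h; floating and attached cells pooled, fixed in 70% ethanol, stained with 50 μg/mL propidium iodide plus RNase A; 20 000 events by flow cytometry; phase percentages from DNA histograms; duplicate, repeated at least twice.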

HCT-116 [14] = assay: Induction of cell cycle arrest in human HCT116 cells assessed as accumulation at G1 phase at 1 to 5 uM by propidium iodide based flow cytometry; format: functional; conditions: TDE = time-dependent effect; summary of the method: as §5
HCT-116 [15] = assay: Induction of cell cycle arrest in human HCT116 cells assessed as accumulation at G2/M phase at 1 to 5 uM by propidium iodide based flow cytometry; format: functional; conditions: TDE = time-dependent effect; summary of the method: as §5
HCT-116 [16] = assay: Induction of cell cycle arrest in human HCT116 cells assessed as accumulation at G2/M phase after 24 to 48 hrs by propidium iodide based flow cytometry; format: functional; summary of the method: as §5
HCT-116 [17] = assay: Induction of cell cycle arrest in human HCT116 cells assessed as accumulation at G1 phase at 5 uM after 24 to 48 hrs by propidium iodide based flow cytometry; format: functional; summary of the method: as §5
[18] = target: T1, DNA topoisomerase 1 (Homo sapiens); assay: Inhibition of human topoisomerase 1-mediated supercoiled pUC19 plasmid DNA relaxation at 10 uM incubated for 45 mins followed by enzyme addition measured after 30 mins by agarose gel electrophoresis; summary of the method: as §4
[19] = target: T1, DNA topoisomerase 1 (Homo sapiens); assay: Inhibition of human topoisomerase 1-mediated DNA cleavage at 10 uM incubated for 45 mins followed by enzyme addition measured after 30 mins by agarose gel electrophoresis
Summary of the method: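 Topo I cleavage run like the relaxation assay (pUC19, 4 units human topoisomerase I, 37 °C, 45 min; SDS/proteinase K stop), but samples run on 1% agarose gel containing ethidium bromide; camptothecin 20 μM as poisoning control.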

Row | Structure (SMILES) | IC50 (NCI-H460) [µM] | Activity (Nucleic Acid [1]) | ΔTm (Nucleic Acid [2]) [°C] | IC50 (MCF7) [µM] | IC50 (HCT-116 [3]) [µM] | inhibition [4] | ΔTm (Nucleic Acid [5]) [°C] | Activity (Nucleic Acid [6]) | IC50 (SW-620) [µM] | Activity (Nucleic Acid [7]) | IC50 (MOLT-4) [µM] | ΔTm (Nucleic Acid [9]) [°C] | ΔTm (Nucleic Acid [10]) [°C] | ΔTm (Nucleic Acid [11]) [°C] | inhibition [12] | Activity (HCT-116 [13]) | Activity (HCT-116 [14]) | Activity (HCT-116 [15]) | Activity (HCT-116 [16]) | other results
1 | O=C(Nc1ccccc1)c1sc2cc(C3=NCCN3)ccc2c1Cl | 1.4 | Active | 3.8 | 2 | 2.8 | Active | 3 | inactive | 1.3 | inactive | 2 | – | – | – | – | – | – | – | – | inhibition [8]: Active
2 | O=c1[nH]c2ccc(C3=NCCN3)cc2c2c1sc1cc(C3=NCCN3)ccc12 | ≥ 10 | Active | – | ≥ 10 | ≥ 10 | Active | 22.4 | – | ≥ 10 | inactive | 3 | 15.7 | 0 | 0 | Active | – | – | – | – | –
3 | O=c1[nH]c2ccc(C3=NCCN3)cc2c2c1sc1ccccc12 | 1.6 | Active | – | 1.4 | 0.9 | Active | 18 | – | 0.7 | inactive | 0.8 | 4.9 | 0.9 | 0 | Active | Dose-dependent effect | tde | tde | Dose-dependent effect | –
4 | Cn1c(=O)c2sc3ccccc3c2c2cc(C3=NCCN3)ccc21 | 0.6 | Active | 15.6 | 1.3 | 0.4 | inactive | 10.7 | – | 0.2 | inactive | 0.4 | – | – | – | Active | Dose-dependent effect | tde | tde | Dose-dependent effect | –
5 | O=C(Nc1ccc(C2=NCCN2)cc1)c1sc2ccccc2c1Cl | 1 | Active | 6.8 | 1.6 | 1.8 | Active | 5 | inactive | 1.2 | inactive | 2.1 | – | – | – | – | Dose-dependent effect | tde | tde | Dose-dependent effect | Activity (HCT-116 [17]): Active; inhibition [18]: Active
6 | O=c1[nH]c2ccccc2c2c1sc1cc(C3=NCCN3)ccc12 | 1.2 | Active | 14.6 | 1.5 | 1.3 | Active | 11 | – | 1.2 | inactive | 0.8 | – | – | – | Active | – | – | – | – | inhibition [19]: Active
